In ChEMBL document CHEMBL1124002, “Antiallergy agents. 1. Substituted 1,8-naphthyridin-2(1H)-ones as inhibitors of SRS-A release” (J Med Chem, 1988):
Activity calls are given as the source filed them. No cut-off for these calls is given here.

Tests used:
Cavia porcellus [1] = test: Percent inhibition of bronchospasm when administered at a dose of 5 mg/kg in guinea pig; assay type: functional; conditions: Bronchiole
Method in brief: (§1)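 Ovalbumin-sensitized, anesthetized guinea pigs received iv propranolol 1 mg/kg, indomethacin 5 mg/kg and mepyramine 2 mg/kg, then a 0.5 min aerosol challenge with 0.5% ovalbumin 15 min later. The agent was given intravenously. The rise in inflation pressure was scored as % inhibition of bronchospasm.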

Cavia porcellus [2] = test: Percent inhibition of bronchospasm when administered at a dose of 1 mg/kg in guinea pig; assay type: functional; conditions: Bronchiole; method in brief: as §1
Cavia porcellus [3] = test: Percent inhibition of bronchospasm when administered at a dose of 2.5 mg/kg in guinea pig; assay type: functional; conditions: Bronchiole; method in brief: as §1
Cavia porcellus [4] = test: Percent inhibition of bronchospasm in vivo for a dose of 5 mg/kg in guinea pig; assay type: functional; conditions: Bronchiole, read-out: Inhibition; method in brief: as §1
Cavia porcellus [5] = test: Percent inhibition of bronchospasm administered intravenously at a dose of 5 mg/kg in guinea pig; assay type: functional; conditions: Bronchiole, route intravenous; method in brief: as §1
Cavia porcellus [6] = species: Cavia porcellus; test: Percent inhibition of SRS-A release in vitro at a dose of 10 uM in guinea pig; assay type: functional
Method in brief: (§2)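 Male Hartley guinea pigs were sensitized with ovalbumin (5 mg ip + 5 mg sc on day 1, 5 mg ip on day 4). About 400 mg chopped lung was preincubated with compound for 12 min at 37 °C in Tyrode's with 10 mM cysteine, then challenged with 20 μg/mL ovalbumin (final) for 0.25 h. SRS-A in ethanol-extracted supernatant was bioassayed on mepyramine-treated ileum against a rat SRS-A standard. Results are % inhibition versus vehicle, from 3-4 lungs.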

Cavia porcellus [7] = species: Cavia porcellus; test: Inhibitory activity against sulfidopeptide leukotriene release in guinea pig; assay type: functional
Cavia porcellus [8] = test: Effective oral dose required to inhibit bronchospasm in guinea pig; assay type: functional; conditions: Bronchiole
Method in brief: (§3)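 Guinea pigs were sensitized with ovalbumin and used 3-4 weeks later. They were fasted and anesthetized with dialurethane ip. Compounds were given orally 2 h before challenge. Propranolol 1 mg/kg, indomethacin 5 mg/kg and mepyramine 2 mg/kg were given iv 15 min before a 0.5 min aerosol of 0.5% ovalbumin through the tracheal cannula. The rise in inflation pressure measured bronchoconstriction. Results are % inhibition, 4-5 animals per group.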

Cavia porcellus [9] = species: Cavia porcellus; test: Production of LTD4 in guinea pig lung; assay type: functional
Method in brief: (§4)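 Lung fragments pooled from four sensitized guinea pigs were challenged in 0.4 g aliquots with antigen, with 10 μM test agent or DMSO vehicle added 12 min before challenge. Tyrode's held 10 mM cysteine and 10 μM indomethacin. Ethanol extracts were pooled, solvent-partitioned and run on reverse-phase HPLC with UV 280 nm. LTD4 was quantified against an LTC4 standard curve (10-200 pmol) as pmol/g.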

Rattus norvegicus = species: Rattus norvegicus; test: Compound was tested in vitro in rat polymorphonuclear leucocyte for the inhibition of production of leukotriene products at 50 uM concentration; No inhibition; assay type: functional
Cavia porcellus [10] = species: Cavia porcellus; test: Compound was tested for th inhibition of LTD4 production in guinea pig lung; assay type: functional; method in brief: as §4
Cavia porcellus [11] = test: Percent inhibition of bronchospasm in vivo at a dose of 12.5 mg/kg in guinea pig; assay type: functional; conditions: Bronchiole; method in brief: as §3
Cavia porcellus [12] = species: Cavia porcellus; test: Compound was tested for th inhibition of SRS-A production in guinea pig lung; assay type: functional
Method in brief: (§5)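 Antigen-challenged lung fragments from sensitized guinea pigs were treated with 10 μM test agent or DMSO vehicle 12 min before challenge. Tyrode's contained 10 mM cysteine and 10 μM indomethacin. SRS-A in ethanol extracts was bioassayed on guinea pig ileum and given as units/g, mean ± SEM of 4 lungs. A paired t test compared treatment with vehicle.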

Cavia porcellus [13] = test: Effective oral dose required to inhibit bronchospasm in guinea pig; 1.3-7.6 mg/kg; assay type: functional; conditions: Bronchiole; method in brief: as §3
Cavia porcellus [14] = species: Cavia porcellus; test: Production of SRS-A in guinea pig lung; assay type: functional; method in brief: as §5
Cavia porcellus [15] = species: Cavia porcellus; test: Inhibitory activity against SRS-A release in guinea pig; 0.7-2 uM; assay type: functional; method in brief: as §2
Mus musculus = species: Mus musculus; test: Compound was tested in vitro in cloned murine mast cell (MC-9) for the inhibition of production of leukotriene products at 50 uM concentration; No inhibition; assay type: functional
Cavia porcellus [16] = species: Cavia porcellus; test: Inhibitory activity against SRS-A release in guinea pig; 0.01-19 uM; assay type: functional; method in brief: as §2
Cavia porcellus [17] = test: Percent inhibition of bronchospasm in vivo at oral dose of 25 mg/kg in guinea pig
Cavia porcellus [18] = test: Percent inhibition of bronchospasm in vivo at a dose of 25 mg/kg in guinea pig; assay type: functional; conditions: Bronchiole; method in brief: as §3
Cavia porcellus [19] = species: Cavia porcellus; test: Inhibitory activity against SRS-A release in guinea pig; 0.05-14 uM; assay type: functional; method in brief: as §2
Cavia porcellus [20] = test: Effective oral dose required to inhibit bronchospasm in guinea pig; 0.9-12.8 mg/kg; assay type: functional; conditions: Bronchiole; method in brief: as §3
Cavia porcellus [21] = test: Percent inhibition of bronchospasm, when administered orally at a dose of 18 mg/kg in guinea pig; assay type: functional; conditions: Bronchiole, route oral
Method in brief: (§6)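 Male Hartley guinea pigs were sensitized with ovalbumin (5 mg ip plus 5 mg sc on day 1, 5 mg ip on day 4) and used 3-4 weeks later, fasted overnight and given dialurethane ip. They were dosed orally 2 h before challenge and given iv propranolol 1 mg/kg, indomethacin 5 mg/kg and mepyramine 2 mg/kg. Fifteen minutes later, 0.5% ovalbumin aerosol was delivered for 0.5 min via tracheal cannula. Read-out was increased inflation pressure, as mean % inhibition from 4-5 animals.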

Cavia porcellus [22] = test: Percent inhibition of bronchospasm, when administered orally at a dose of 160 mg/kg to guinea pig; assay type: functional; conditions: Bronchiole, route oral; method in brief: as §6
Cavia porcellus [23] = test: Percent inhibition of bronchospasm, when administered orally at a dose of 53 mg/kg in guinea pig; assay type: functional; conditions: Bronchiole, route oral; method in brief: as §6
Cavia porcellus [24] = species: Cavia porcellus; test: Percent inhibition of SRS-A release in vitro at a dose of 3 uM in guinea pig; assay type: functional; method in brief: as §2

SMILES: CCCc1c(OCC(O)COc2ccc3c(=O)cc(C(=O)O)oc3c2CCC)ccc(C(C)=O)c1O (configuration not stated) [FPL-55712]
- inhibition in vivo at 5 mg/kg (Cavia porcellus [1]): 68%
- inhibition in vivo at 1 mg/kg (Cavia porcellus [2]): 32%
- inhibition in vivo at 2.5 mg/kg (Cavia porcellus [3]): 57%

SMILES: CCCc1c2c(c(O)c3c(=O)cc(C(=O)O)oc13)CCCC2 [PROXICROMIL]
- inhibition in vivo at 5 mg/kg (Cavia porcellus [4]): 0%
- inhibition in vivo at 5 mg/kg (Cavia porcellus [5]): 0%

SMILES: C=CCc1c(OC(C)=O)c2cccnc2n(-c2cccc(Cl)c2)c1=O
- inhibition at 10 µM (Cavia porcellus [6]): 60%
- IC50 (Cavia porcellus [7]): ~1000 nM
- ED50 (Cavia porcellus [8]): 0.4 mg/kg

SMILES: C=CCc1c(OC(C)=O)c2cccnc2n(-c2ccccc2)c1=O
- inhibition at 10 µM (Cavia porcellus [6]): 73%
- LTD4 production at 10 µM (Cavia porcellus [9]): 25 pmol/g
- Activity (Rattus norvegicus): inactive
- Inhibition (Cavia porcellus [10]): 70%
- inhibition in vivo at 12.5 mg/kg (Cavia porcellus [11]): 84%
- Inhibition (Cavia porcellus [12]): 69%
- ED50 (Cavia porcellus [13]): 2.9 mg/kg
- SRS-A release at 10 µM (Cavia porcellus [14]): 9.3 units/g
- IC50 (Cavia porcellus [15]): 1100 nM
- Activity (Mus musculus): inactive

SMILES: CCCCc1c([O-])c2cccnc2n(-c2ccccc2)c1=O.[Na+]
- IC50 (Cavia porcellus [16]): 240 nM
- inhibition at 10 µM (Cavia porcellus [6]): 56%
- inhibition in vivo at 12.5 mg/kg (Cavia porcellus [11]): 68%
- ED50 (Cavia porcellus [8]): 14 mg/kg

SMILES: C=CCc1c(O)c2cccnc2n(-c2ccccc2)c1=O
- Inhibition (Cavia porcellus [17]): 85%
- inhibition at 10 µM (Cavia porcellus [6]): 81%

SMILES: C=CCc1c(O)c2cccnc2n(-c2ccccc2OC)c1=O
- inhibition in vivo at 25 mg/kg (Cavia porcellus [18]): 90%
- IC50 (Cavia porcellus [19]): 980 nM
- inhibition at 10 µM (Cavia porcellus [6]): 69%
- ED50 (Cavia porcellus [20]): 3.7 mg/kg

SMILES: Cn1c(=O)c2[nH]cnc2n(C)c1=O [AMINOPHYLLINE]
- inhibition in vivo at 18 mg/kg (Cavia porcellus [21]): 21%
- inhibition in vivo at 160 mg/kg (Cavia porcellus [22]): 81%
- inhibition in vivo at 53 mg/kg (Cavia porcellus [23]): 55%

SMILES: C=CCc1c(OC(C)=O)c2cccnc2n(-c2ccc(OCc3ccccc3)cc2)c1=O
- inhibition at 3 µM (Cavia porcellus [24]): 23%
